Source: ChEMBL document CHEMBL1153955, “Indolylarylsulfones bearing natural and unnatural amino acids. Discovery of potent inhibitors of HIV-1 non-nucleoside wild type and resistant mutant strains reverse transcriptase and coxsackie B4 virus” (J Med Chem, 2009)

Legend:
Influenza B virus [1] = assay: Antiviral activity against influenza B virus in MDCK cells assessed as reduction of virus-induced cytopathicity by MTS method; assay type: functional, organism-based
Influenza A virus H3N2 [2] = assay: Antiviral activity against influenza H3N2 virus in MDCK cells assessed as reduction of virus-induced cytopathicity by MTS method; assay type: functional, organism-based
Human alphaherpesvirus 1 [3] = assay: Antiviral activity against HSV1 KOS in human HEL cells assessed as protection against virus-induced cytopathicity; assay type: functional, organism-based; conditions: Human alphaherpesvirus 1, KOS
Punta Toro virus = assay: Antiviral activity against Punta Toro virus in african green monkey Vero cells assessed as protection against virus-induced cytopathicity; assay type: functional, organism-based
Summary of the method: (§1)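 Confluent cell monolayers inoculated with 100 CCID₅₀ virus. After 1-2 h adsorption, residual virus removed and cultures incubated with varying compound concentrations. Cytopathicity scored once it reached completion in untreated infected controls. EC₅₀ = dose reducing virus-induced cytopathogenicity by 50%.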

Influenza B virus [4] = assay: Antiviral activity against influenza B virus in MDCK cells assessed as reduction of virus-induced cytopathicity by visual cytopathic effect scoring method; assay type: functional, organism-based
[5] = tested on: Vesicular stomatitis virus; assay: Antiviral activity against VSV in human HEL cells assessed as protection against virus-induced cytopathicity; assay type: functional, organism-based
Influenza A virus [6] = assay: Antiviral activity against influenza H1N1 virus in MDCK cells assessed as reduction of virus-induced cytopathicity by MTS method; assay type: functional, organism-based; conditions: Influenza A virus, H1N1, MDCK
[7] = Cytotoxicity against human HeLa cells assessed as drug level causing microscopically detectable alteration of normal cell morphology after 3 days; assay type: cell-based
Summary of the method: (§2)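 Serial compound dilutions added to confluent HeLa or Vero monolayers. MCC = minimum concentration causing microscopically detectable alteration of cell morphology after 3 days of incubation.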

[8] = tested on: Human immunodeficiency virus 2; assay: Antiviral activity against HIV2 ROD in human CEM cells assessed as protection against virus-induced cytopathicity after 4 days; assay type: functional, organism-based; conditions: Human immunodeficiency virus 2, ROD, CCRF-CEM, 96 h
Summary of the method: (§3)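 CEM cells (~3 × 10⁵ cells/mL) infected with ~100 CCID₅₀ per mL of HIV-1 (IIIB) or HIV-2 (ROD), then seeded into wells containing compound dilutions. After 4 days at 37 °C, syncytium (giant cell) formation was examined microscopically. EC₅₀ = concentration protecting CEM cells from HIV cytopathicity by 50%.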

[9] = target: Human immunodeficiency virus type 1 reverse transcriptase (Human immunodeficiency virus 1, UniProt Q72547); assay: Inhibition of HIV1 reverse transcriptase p66/p51; conditions: read-out: IC50
[10] = Antiproliferative activity against human Molt4/C8 cells after 3 days; assay type: cell-based; conditions: MOLT-4, 72 h
Summary of the method: (§4)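 Cells seeded at 5 × 10⁴ to 7.5 × 10⁴ cells/200 µL with or without serial compound dilutions; incubated at 37 °C for 2 days (L1210) or 3 days (Molt4/C8, CEM). Cell numbers counted with a Coulter counter. CC₅₀ = concentration reducing proliferation by 50% versus untreated controls, read from plots of cell number (% of control) against concentration. Means of at least two independent experiments.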

Human respirovirus 3 = assay: Antiviral activity against Parainfluenza virus type 3 in african green monkey Vero cells assessed as protection against virus-induced cytopathicity; assay type: functional, organism-based; conditions: Human respirovirus 3, Vero; summary of the method: as §1
[11] = tested on: Vesicular stomatitis virus; assay: Antiviral activity against VSV in human HeLa cells assessed as protection against virus-induced cytopathicity; assay type: functional, organism-based
[12] = tested on: Respiratory syncytial virus; assay: Antiviral activity against RSV Long in human HeLa cells assessed as protection against virus-induced cytopathicity; assay type: functional, organism-based; summary of the method: as §1
Influenza A virus H3N2 [13] = assay: Antiviral activity against influenza H3N2 virus in MDCK cells assessed as reduction of virus-induced cytopathicity by visual cytopathic effect scoring method; assay type: functional, organism-based
[14] = Cytotoxicity against african green monkey Vero cells assessed as drug level causing microscopically detectable alteration of normal cell morphology after 3 days; assay type: cell-based; conditions: chlorocebus sabaeus; summary of the method: as §2
[15] = Cytotoxicity against MDCK cells assessed as drug level causing microscopically detectable alteration of normal cell morphology; assay type: cell-based, Canis lupus familiaris; conditions: dog
Felid alphaherpesvirus 1 = assay: Antiviral activity against Feline herpesvirus in feline […] cells assessed as inhibition of virus-induced cytopathicity; assay type: functional, organism-based
[16] = Cytotoxicity against feline CRFK cells by MTS assay; assay type: cell-based, Felis catus; conditions: cat
[17] = Cytotoxicity against human HEL cells assessed as drug level causing microscopically detectable alteration of normal cell morphology after 3 days; assay type: cell-based
CCRF-CEM = assay: Antiproliferative activity against human CEM cells after 3 days; assay type: cell-based; conditions: 72 h; summary of the method: as §4
Coxsackievirus B4 [18] = assay: Antiviral activity against Coxsackievirus B4 in african green monkey Vero cells assessed as protection against virus-induced cytopathicity; assay type: functional, organism-based; conditions: Enterovirus B; summary of the method: as §1
Coxsackievirus B4 [19] = assay: Antiviral activity against Coxsackievirus B4 in human HeLa cells assessed as protection against virus-induced cytopathicity; assay type: functional, organism-based; conditions: Enterovirus B; summary of the method: as §1
[20] = Cytotoxicity against MDCK cells by MTS assay; assay type: cell-based, Canis lupus familiaris; conditions: dog
L1210 = assay: Antiproliferative activity against mouse L1210 cells after 2 days; assay type: cell-based; conditions: L1210, 48 h; summary of the method: as §4
Human alphaherpesvirus 1 [21] = assay: Antiviral activity against thymidine kinase deficient and acyclovir resistant HSV1 KOS in human HEL cells assessed as protection against virus-induced cytopathicity; assay type: functional, organism-based; conditions: Human alphaherpesvirus 1, KOS
[22] = target: Human immunodeficiency virus type 1 reverse transcriptase (Human immunodeficiency virus 1, UniProt Q72547, L100I); assay: Inhibition of HIV1 reverse transcriptase p66/p51 L100I mutant; conditions: read-out: IC50
Summary of the method: (§5)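 Substrate was 0.5 µg poly(rA)/oligo(dT) 10:1 (0.3 µM 3′-OH ends) with 10 µM [³H]dTTP, at 37 °C. Acid-precipitable radioactivity was counted on GF/C filters after TCA washes.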

Influenza A virus [23] = assay: Antiviral activity against influenza H1N1 virus in MDCK cells assessed as reduction of virus-induced cytopathicity by visual cytopathic effect scoring method; assay type: functional, organism-based
[24] = target: Human immunodeficiency virus type 1 reverse transcriptase (Human immunodeficiency virus 1, UniProt Q72547, Y181I); assay: Inhibition of HIV1 reverse transcriptase p66/p51 Y181I mutant; conditions: read-out: IC50; summary of the method: as §5
Human alphaherpesvirus 2 = assay: Antiviral activity against HSV2 G in human HEL cells assessed as protection against virus-induced cytopathicity; assay type: functional, organism-based; conditions: Human alphaherpesvirus 2, strain G; summary of the method: as §1
[25] = tested on: Mammalian orthoreovirus 1; assay: Antiviral activity against Reovirus 1 in african green monkey Vero cells assessed as protection against virus-induced cytopathicity; assay type: functional, organism-based; conditions: Mammalian orthoreovirus 1, Vero; summary of the method: as §1
Feline coronavirus = assay: Antiviral activity against Feline coronavirus in feline […] cells assessed as inhibition of virus-induced cytopathicity; assay type: functional, organism-based; conditions: Alphacoronavirus 1
Sindbis virus = assay: Antiviral activity against Sindbis virus in african green monkey Vero cells assessed as protection against virus-induced cytopathicity; assay type: functional, organism-based; summary of the method: as §1
[26] = tested on: Human immunodeficiency virus 1; assay: Antiviral activity against HIV1 3B in human CEM cells assessed as protection against virus-induced cytopathicity after 4 days; assay type: functional, organism-based; conditions: Human immunodeficiency virus 1, 3B, CCRF-CEM, 96 h; summary of the method: as §3
Vaccinia virus = assay: Antiviral activity against Vaccinia virus Lederle in human HEL cells assessed as protection against virus-induced cytopathicity; assay type: functional, organism-based; conditions: Orthopoxvirus vaccinia
[27] = target: Human immunodeficiency virus type 1 reverse transcriptase (Human immunodeficiency virus 1, UniProt Q72547, K103N); assay: Inhibition of HIV1 reverse transcriptase p66/p51 K103N mutant; conditions: read-out: IC50; summary of the method: as §5

Row | Compound | EC50 (Influenza B virus [1]) | EC50 (Influenza A virus H3N2 [2]) | EC50 (Human alphaherpesvirus 1 [3]) | EC50 (Punta Toro virus) | EC50 (Influenza B virus [4]) | EC50 [5] | EC50 (Influenza A virus [6]) | MCC at 72 h [7] | EC50 [8] | IC50 [9] | IC50 [10] | EC50 (Human respirovirus 3) | EC50 [11] | EC50 [12] | EC50 (Influenza A virus H3N2 [13]) | MCC at 72 h [14] | MCC [15] | EC50 (Felid alphaherpesvirus 1) | CC50 [16] | MCC at 72 h [17] | further results
1 | Cc1cc(C)cc(S(=O)(=O)c2c(C(=O)NC(C)CC(N)=O)[nH]c3ccc(Cl)cc23)c1 (centres undefined) | > 4 µM | > 4 µM | > 20 µM | > 20 µM | > 4 µM | > 20 µM | > 4 µM | ≥ 20 µM | 30 µM | 0.12 µM | 36 µM | > 20 µM | > 20 µM | > 20 µM | > 4 µM | 100 µM | 20 µM | > 4 µM | 18.9 µM | 100 µM | IC50 (CCRF-CEM): 32 µM; EC50 (Coxsackievirus B4 [18]): 16 µM; EC50 (Coxsackievirus B4 [19]): 4.5 µM; CC50 [20]: 13.5 µM; IC50 (L1210): 48 µM; EC50 (Human alphaherpesvirus 1 [21]): > 20 µM; IC50 [22]: 0.252 µM; EC50 (Influenza A virus [23]): > 4 µM; IC50 [24]: 4.14 µM; EC50 (Human alphaherpesvirus 2): > 20 µM; EC50 [25]: > 20 µM; EC50 (Feline coronavirus): > 4 µM; EC50 (Sindbis virus): > 20 µM; EC50 [26]: 0.026 µM; EC50 (Vaccinia virus): > 20 µM; IC50 [27]: 0.288 µM
2 | Cc1cc(C)cc(S(=O)(=O)c2c(C(=O)NC(C)CC(N)=O)[nH]c3ccc(Br)cc23)c1 (centres undefined) | > 4 µM | > 4 µM | > 4 µM | > 20 µM | > 4 µM | > 4 µM | > 4 µM | ≥ 20 µM | > 10 µM | 0.081 µM | 16 µM | > 20 µM | > 20 µM | > 20 µM | > 4 µM | ≥ 20 µM | ≥ 4 µM | > 4 µM | 11.1 µM | 20 µM | IC50 (CCRF-CEM): 18 µM; EC50 (Coxsackievirus B4 [18]): > 20 µM; EC50 (Coxsackievirus B4 [19]): ≥ 20 µM; CC50 [20]: 79 µM; IC50 (L1210): 16 µM; EC50 (Human alphaherpesvirus 1 [21]): > 4 µM; IC50 [22]: 0.296 µM; EC50 (Influenza A virus [23]): > 4 µM; IC50 [24]: 15.8 µM; EC50 (Human alphaherpesvirus 2): > 4 µM; EC50 [25]: > 20 µM; EC50 (Feline coronavirus): > 4 µM; EC50 (Sindbis virus): > 20 µM; EC50 [26]: 0.0015 µM; EC50 (Vaccinia virus): > 4 µM; IC50 [27]: 0.321 µM
3 | Cc1cc(C)cc(S(=O)(=O)c2c(C(=O)NC(C)CC(N)=O)[nH]c3ccc([N+](=O)[O-])cc23)c1 (centres undefined) | > 4 µM | > 4 µM | > 4 µM | > 20 µM | > 4 µM | > 4 µM | > 4 µM | 100 µM | > 10 µM | 0.033 µM | 41 µM | > 20 µM | > 20 µM | > 20 µM | > 4 µM | 100 µM | 20 µM | > 20 µM | 21.1 µM | 20 µM | IC50 (CCRF-CEM): 36 µM; EC50 (Coxsackievirus B4 [18]): > 20 µM; EC50 (Coxsackievirus B4 [19]): ≥ 20 µM; CC50 [20]: > 100 µM; IC50 (L1210): 37 µM; EC50 (Human alphaherpesvirus 1 [21]): > 4 µM; IC50 [22]: 0.191 µM; EC50 (Influenza A virus [23]): > 4 µM; IC50 [24]: 11.9 µM; EC50 (Human alphaherpesvirus 2): > 4 µM; EC50 [25]: > 20 µM; EC50 (Feline coronavirus): > 20 µM; EC50 (Sindbis virus): > 20 µM; EC50 [26]: 0.0051 µM; EC50 (Vaccinia virus): > 4 µM; IC50 [27]: 1.09 µM
4 | Cc1cc(C)cc(S(=O)(=O)c2c(C(=O)NCCC(N)=O)[nH]c3ccc(Cl)c(F)c23)c1 | > 20 µM | > 20 µM | > 20 µM | > 20 µM | > 20 µM | > 20 µM | > 20 µM | 100 µM | > 10 µM | 0.034 µM | 33 µM | > 20 µM | > 20 µM | 16 µM | > 20 µM | 100 µM | 100 µM | > 20 µM | 45.3 µM | 100 µM | IC50 (CCRF-CEM): 30 µM; EC50 (Coxsackievirus B4 [18]): > 20 µM; EC50 (Coxsackievirus B4 [19]): 9 µM; CC50 [20]: 24.3 µM; IC50 (L1210): 42 µM; EC50 (Human alphaherpesvirus 1 [21]): > 20 µM; IC50 [22]: 0.13 µM; EC50 (Influenza A virus [23]): > 20 µM; IC50 [24]: 7.16 µM; EC50 (Human alphaherpesvirus 2): > 20 µM; EC50 [25]: > 20 µM; EC50 (Feline coronavirus): > 20 µM; EC50 (Sindbis virus): > 20 µM; EC50 [26]: 0.002 µM; EC50 (Vaccinia virus): > 20 µM; IC50 [27]: 0.783 µM
